Here are results for one compound from ChEMBL document CHEMBL5260843 (J Med Chem, 2019).

Calls of active or inactive are those of the source. No cut-off for these calls is given here.

Data set [1] has as its target DCN1-like protein 1/NEDD8-conjugating enzyme Ubc12 (Homo sapiens) (UniProt Q96GG9+P61081). Particulars: dose 500.0 nM, time 1.0 hrs.
Data set [2] deals with KYSE-70 cell line. The data set is described as follows: Inhibition of cullin3 neddylation in human KYSE-70 cells incubated for 24 hrs by Western blot analysis. As to conditions: dose 0.3-10 µM. In kind it is cell-based. The method in brief:
(§1)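 Cells in 6-well plates were exposed to compound for 24 h. MGC-803 were grown in DMEM and KYSE70 in RPMI 1640, both with 10% FBS at 37 °C and 5% CO2. Lysates were made in RIPA with protease inhibitors and quantified by BCA. 30 μg protein was run on 8% SDS-PAGE and blotted to nitrocellulose. Primary antibodies were applied overnight at 4 °C, then HRP secondaries, with ECL and film detection. GAPDH was the loading control. Run three times.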
On the technique in general: In western blotting, separated proteins are transferred to a membrane and probed.

Data set [3] addresses Tyrosine-protein kinase BTK (Homo sapiens) (UniProt Q06187). As to the kind of experiment: Inhibition of N-terminal GST-tagged full length human BTK (2 to 659 residues) expressed in Sf21 insect cells using 5-FAM-EAIYAAPFAKKK as substrate at 10 uM incubated for 60 mins relative to control. The method, boiled down: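 Mobility-shift kinase assay with BTK at 5 nM, 3 μM 5-FAM peptide and 90 μM ATP. Buffer was 50 mM HEPES pH 7.5, 0.0015% Brij-35, 10 mM MgCl2 and 2 mM DTT. Reactions ran 60 min at 28 °C and were stopped with EDTA. Substrate conversion was read on Caliper and converted to % inhibition.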

The nature of data set [4]: Metabolic stability in human liver microsomes assessed as half life. In kind it is ADME, Microsome.
For data set [5], the target named is T1, Cullin-5 (Homo sapiens) (UniProt Q93034).
T1 sequence (whole entry): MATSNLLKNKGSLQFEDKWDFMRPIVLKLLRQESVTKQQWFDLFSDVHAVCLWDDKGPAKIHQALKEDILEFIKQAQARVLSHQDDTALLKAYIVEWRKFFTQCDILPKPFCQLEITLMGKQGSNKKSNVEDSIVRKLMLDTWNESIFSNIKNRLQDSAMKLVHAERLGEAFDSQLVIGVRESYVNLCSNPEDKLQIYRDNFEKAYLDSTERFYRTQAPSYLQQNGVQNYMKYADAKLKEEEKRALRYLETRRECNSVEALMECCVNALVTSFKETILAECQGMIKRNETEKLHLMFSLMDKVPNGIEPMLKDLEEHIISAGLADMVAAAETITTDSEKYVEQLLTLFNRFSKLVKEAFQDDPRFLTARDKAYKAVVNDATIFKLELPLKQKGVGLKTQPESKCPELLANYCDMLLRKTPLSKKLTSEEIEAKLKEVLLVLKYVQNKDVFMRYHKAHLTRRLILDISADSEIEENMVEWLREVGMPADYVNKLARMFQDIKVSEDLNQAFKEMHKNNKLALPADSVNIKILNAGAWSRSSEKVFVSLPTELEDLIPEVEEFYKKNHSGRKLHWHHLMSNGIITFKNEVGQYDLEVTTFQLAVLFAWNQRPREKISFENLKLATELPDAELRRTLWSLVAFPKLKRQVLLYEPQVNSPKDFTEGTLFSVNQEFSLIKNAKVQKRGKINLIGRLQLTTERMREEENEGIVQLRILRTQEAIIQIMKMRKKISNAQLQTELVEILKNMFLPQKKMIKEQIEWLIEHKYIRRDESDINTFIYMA
As to the kind of experiment: Inhibition of cullin5 neddylation in UBC/DCN1 overactivated human MGC-803 cells at 0.3 to 10 uM incubated for 24 hrs by Western blot analysis. The class given is cell-based. Particulars: dose 0.3-10 µM. The method in brief: as §1

Data set [6] has as its target CDK4/Cyclin D3 (Homo sapiens) (UniProt P11802+P30281). As to the kind of experiment: Inhibition of full length human CDK4/N-terminal GST fused human cyclinD3 expressed in baculovirus expression system using 5-FAMIPTSPITTTYFFFKKK-COOH as substrate at 10 uM incubated for 60 mins in presence of ATP relative to control. The method in brief: (§2)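 CDK/cyclin complexes were assayed with 3 μM 5-FAM peptide substrate. ATP was 20 μM for CDK1, 30 μM for CDK2, 280 μM for CDK4, 800 μM for CDK6 and 10 μM for CDK9. Buffer was 50 mM HEPES pH 7.5, 0.0015% Brij-35, 10 mM MgCl2 and 2 mM DTT. Reactions ran 60 min at 28 °C and were stopped with EDTA. Caliper conversion values were converted to % inhibition.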

Data set [7] deals with Cullin-4A (Homo sapiens) (UniProt Q13619). As to the kind of experiment: Inhibition of cullin4A neddylation in human KYSE-70 cells at 0.3 to 10 uM incubated for 24 hrs by Western blot analysis. Particulars: KYSE-70 cell line, dose 0.3-10 µM. In kind it is cell-based. The method in brief: as §1
For data set [8] the target is unchanged. As to the kind of experiment: Inhibition of cullin4A neddylation in UBC/DCN1 overactivated human MGC-803 cells at 0.3 to 10 uM incubated for 24 hrs by Western blot analysis. The class given is cell-based. As to conditions: dose 0.3-10 µM. The method in brief:
as §1

The target of data set [9] is CDK9/cyclin T1 (Homo sapiens) (UniProt O60563+P50750). The data set is described as follows: Inhibition of C-terminal His6 tagged full length recombinant human CDK9/full length human Cyclin T1 expressed in baculovirus infected Sf21 cells using 5-FAM-ACSYSPTSPSYSPTSPSYSPTSPSKK as substrate at 10 uM incubated for 60 mins in presence of ATP relative to control. The method in brief:
as §2

For data set [10], the system named is MGC-803. As to the kind of experiment: Induction of ROS generation in human MGC-803 cells at 3 uM incubated for 24 hrs by DCFH-DA staining based flow cytometry analysis (reference value: 2.2%). The class given is functional. (Flow cytometry measures light scatter and fluorescence of single cells or particles in a stream.)
Data set [11] can be described thus: Metabolic stability in dog liver microsomes assessed as half life. The class given is ADME, Canis lupus familiaris, Microsome.
Data set [12] is described as follows: Metabolic stability in rat liver microsomes assessed as intrinsic clearance. The class given is ADME, Microsome. As to conditions: read-out: CLH. For orientation: Microsomes from liver hold many membrane-bound enzymes, among them those of drug oxidation.
For data set [13], the target named is T1, Cullin-5 (Homo sapiens). The data set is described as follows: Inhibition of cullin5 neddylation in human KYSE-70 cells at 0.3 to 10 uM incubated for 24 hrs by Western blot analysis. The class given is cell-based. As to conditions: KYSE-70 cell line, dose 0.3-10 µM. The method in brief:
as §1

Data set [14] has as its system MGC-803. As to the kind of experiment: Induction of ROS generation in human MGC-803 cells at 1 uM incubated for 24 hrs by DCFH-DA staining based flow cytometry analysis (reference value: 2.2%). The class given is functional.
The nature of data set [15]: Metabolic stability in rat liver microsomes assessed as half life. The class given is ADME, Microsome.
The test system of data set [16] is Epidermal growth factor receptor (Homo sapiens), P00533 [L858R]. The data set is described as follows: Inhibition of human EGFR L858R mutant (669 to 1210 residues) expressed in Sf21 insect cells using 5-FAM-EEPLYWSFPAKKK-CONH2 as substrate at 10 uM incubated for 30 mins relative to control.
The test system of data set [17] is KYSE-70. The data set is described as follows: Induction of p21 accumulation in human KYSE-70 cells incubated for 24 hrs by Western blot analysis. In kind it is functional, cell-based. As to conditions: dose 0.3-10 µM. The method in brief: as §1
For data set [18], the target named is Cyclin-dependent kinase 1/cyclin B (Homo sapiens) (UniProt P06493+P14635+Q8WWL7+O95067). As to the kind of experiment: Inhibition of C-terminal His6 tagged human full length CDK1/N-terminal GST-tagged human full length Cyclin B expressed in baculovirus infected Sf21 cells using 5-FAM-QSPKKG-CONH2 as substrate at 10 uM incubated for 60 mins in presence of ATP relative to control. The method in brief:
as §2

For data set [19], the target named is Cullin-4B (Homo sapiens) (UniProt Q13620). As to the kind of experiment: Inhibition of cullin4B neddylation in UBC/DCN1 overactivated human MGC-803 cells at 0.3 to 10 uM incubated for 24 hrs by Western blot analysis. The class given is cell-based. Particulars: dose 0.3-10 µM. The method, boiled down: as §1
Sequence of Cullin-4B (Homo sapiens) (Q13620 whole entry): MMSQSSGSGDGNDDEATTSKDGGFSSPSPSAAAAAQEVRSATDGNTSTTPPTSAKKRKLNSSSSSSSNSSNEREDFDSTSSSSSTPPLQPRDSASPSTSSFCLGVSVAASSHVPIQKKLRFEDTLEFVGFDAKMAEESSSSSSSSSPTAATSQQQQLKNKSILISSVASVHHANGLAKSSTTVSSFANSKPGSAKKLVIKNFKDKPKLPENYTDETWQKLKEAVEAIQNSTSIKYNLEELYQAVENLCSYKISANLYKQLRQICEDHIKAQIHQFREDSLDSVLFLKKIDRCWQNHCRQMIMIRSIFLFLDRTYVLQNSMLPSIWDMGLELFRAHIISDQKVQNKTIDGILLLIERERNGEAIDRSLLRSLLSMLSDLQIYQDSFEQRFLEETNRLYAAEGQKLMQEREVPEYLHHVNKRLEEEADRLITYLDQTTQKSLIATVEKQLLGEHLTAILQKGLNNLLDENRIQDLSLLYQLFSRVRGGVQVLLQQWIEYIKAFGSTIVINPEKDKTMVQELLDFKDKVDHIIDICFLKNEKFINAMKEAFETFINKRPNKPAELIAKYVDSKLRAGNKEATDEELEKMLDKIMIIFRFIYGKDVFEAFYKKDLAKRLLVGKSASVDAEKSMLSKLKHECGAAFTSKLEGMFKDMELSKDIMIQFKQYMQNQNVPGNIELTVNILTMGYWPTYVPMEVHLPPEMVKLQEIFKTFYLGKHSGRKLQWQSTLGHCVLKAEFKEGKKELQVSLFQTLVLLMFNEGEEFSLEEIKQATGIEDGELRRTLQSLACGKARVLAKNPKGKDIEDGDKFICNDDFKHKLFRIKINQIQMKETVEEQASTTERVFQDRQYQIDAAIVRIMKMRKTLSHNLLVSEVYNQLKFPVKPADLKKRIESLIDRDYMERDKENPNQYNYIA

Sequence of Cullin-4A (Homo sapiens) (Q13619 whole entry): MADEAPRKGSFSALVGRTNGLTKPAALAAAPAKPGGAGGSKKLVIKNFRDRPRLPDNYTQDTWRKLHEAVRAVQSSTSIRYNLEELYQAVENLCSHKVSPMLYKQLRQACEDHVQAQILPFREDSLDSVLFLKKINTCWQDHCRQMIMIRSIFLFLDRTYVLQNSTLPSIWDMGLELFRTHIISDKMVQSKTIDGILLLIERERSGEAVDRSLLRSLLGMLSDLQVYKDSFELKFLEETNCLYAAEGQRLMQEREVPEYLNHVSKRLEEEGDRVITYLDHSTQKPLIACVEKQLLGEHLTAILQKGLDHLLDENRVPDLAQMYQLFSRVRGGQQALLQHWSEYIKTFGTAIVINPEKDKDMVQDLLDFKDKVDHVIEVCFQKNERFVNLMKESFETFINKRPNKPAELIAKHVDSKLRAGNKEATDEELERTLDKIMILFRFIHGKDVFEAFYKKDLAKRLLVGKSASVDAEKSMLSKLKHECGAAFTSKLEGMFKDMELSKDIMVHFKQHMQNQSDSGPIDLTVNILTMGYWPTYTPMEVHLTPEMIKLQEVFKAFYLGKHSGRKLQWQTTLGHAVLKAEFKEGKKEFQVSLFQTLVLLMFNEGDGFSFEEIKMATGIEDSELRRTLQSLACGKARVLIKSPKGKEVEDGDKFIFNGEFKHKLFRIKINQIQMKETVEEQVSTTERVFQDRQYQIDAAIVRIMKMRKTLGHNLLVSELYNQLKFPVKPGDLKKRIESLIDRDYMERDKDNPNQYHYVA
Sequence of Epidermal growth factor receptor (Homo sapiens), P00533 [L858R] (P00533 whole entry L858R, the tested form may be a part): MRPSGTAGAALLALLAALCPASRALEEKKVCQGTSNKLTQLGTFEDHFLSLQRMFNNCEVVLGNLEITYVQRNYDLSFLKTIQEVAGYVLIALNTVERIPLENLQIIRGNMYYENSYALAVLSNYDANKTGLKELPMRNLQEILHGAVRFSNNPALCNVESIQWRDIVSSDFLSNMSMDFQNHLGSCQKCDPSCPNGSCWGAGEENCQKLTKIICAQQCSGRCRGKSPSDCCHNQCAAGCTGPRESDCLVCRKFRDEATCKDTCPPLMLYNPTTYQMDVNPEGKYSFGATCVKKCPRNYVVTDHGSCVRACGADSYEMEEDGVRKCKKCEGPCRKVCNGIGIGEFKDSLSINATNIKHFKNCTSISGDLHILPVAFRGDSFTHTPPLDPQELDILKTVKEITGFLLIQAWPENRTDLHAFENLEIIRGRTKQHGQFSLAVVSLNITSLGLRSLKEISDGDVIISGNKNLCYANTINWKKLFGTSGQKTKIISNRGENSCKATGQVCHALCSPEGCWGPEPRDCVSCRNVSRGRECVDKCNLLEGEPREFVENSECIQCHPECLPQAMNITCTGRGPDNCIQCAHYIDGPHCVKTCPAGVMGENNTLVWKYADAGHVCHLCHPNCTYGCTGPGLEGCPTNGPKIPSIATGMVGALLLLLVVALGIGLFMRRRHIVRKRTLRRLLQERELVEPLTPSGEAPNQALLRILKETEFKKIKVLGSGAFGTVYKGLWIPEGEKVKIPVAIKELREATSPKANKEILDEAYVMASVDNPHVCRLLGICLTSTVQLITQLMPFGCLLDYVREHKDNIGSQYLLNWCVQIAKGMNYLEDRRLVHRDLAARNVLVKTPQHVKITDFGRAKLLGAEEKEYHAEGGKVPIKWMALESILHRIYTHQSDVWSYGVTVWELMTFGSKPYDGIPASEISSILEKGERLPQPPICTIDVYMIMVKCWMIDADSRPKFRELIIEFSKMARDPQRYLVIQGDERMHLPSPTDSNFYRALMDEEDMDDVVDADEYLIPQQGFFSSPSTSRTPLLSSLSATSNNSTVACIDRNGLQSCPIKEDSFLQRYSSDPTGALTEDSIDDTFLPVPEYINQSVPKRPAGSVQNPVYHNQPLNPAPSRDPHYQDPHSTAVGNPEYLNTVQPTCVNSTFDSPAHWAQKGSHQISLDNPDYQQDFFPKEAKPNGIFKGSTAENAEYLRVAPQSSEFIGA
Sequence of DCN1-like protein 1/NEDD8-conjugating enzyme Ubc12 (Homo sapiens) (P61081 whole entry, looked up): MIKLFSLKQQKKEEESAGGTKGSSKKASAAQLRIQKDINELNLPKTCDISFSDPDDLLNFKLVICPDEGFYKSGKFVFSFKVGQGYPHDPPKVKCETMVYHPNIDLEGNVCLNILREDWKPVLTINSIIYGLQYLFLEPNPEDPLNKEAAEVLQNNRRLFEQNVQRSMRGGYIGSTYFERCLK
Sequence of DCN1-like protein 1/NEDD8-conjugating enzyme Ubc12 (Homo sapiens) (Q96GG9 whole entry, looked up): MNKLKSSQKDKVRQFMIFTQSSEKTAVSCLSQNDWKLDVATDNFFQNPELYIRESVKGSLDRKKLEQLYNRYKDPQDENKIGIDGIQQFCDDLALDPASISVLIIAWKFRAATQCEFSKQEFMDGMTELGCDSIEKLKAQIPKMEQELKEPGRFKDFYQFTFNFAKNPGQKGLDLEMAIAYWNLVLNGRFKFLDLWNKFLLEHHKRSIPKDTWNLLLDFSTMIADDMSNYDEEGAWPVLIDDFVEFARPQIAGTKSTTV
Sequence of Tyrosine-protein kinase BTK (Homo sapiens) (Q06187 whole entry, the tested form may be a part): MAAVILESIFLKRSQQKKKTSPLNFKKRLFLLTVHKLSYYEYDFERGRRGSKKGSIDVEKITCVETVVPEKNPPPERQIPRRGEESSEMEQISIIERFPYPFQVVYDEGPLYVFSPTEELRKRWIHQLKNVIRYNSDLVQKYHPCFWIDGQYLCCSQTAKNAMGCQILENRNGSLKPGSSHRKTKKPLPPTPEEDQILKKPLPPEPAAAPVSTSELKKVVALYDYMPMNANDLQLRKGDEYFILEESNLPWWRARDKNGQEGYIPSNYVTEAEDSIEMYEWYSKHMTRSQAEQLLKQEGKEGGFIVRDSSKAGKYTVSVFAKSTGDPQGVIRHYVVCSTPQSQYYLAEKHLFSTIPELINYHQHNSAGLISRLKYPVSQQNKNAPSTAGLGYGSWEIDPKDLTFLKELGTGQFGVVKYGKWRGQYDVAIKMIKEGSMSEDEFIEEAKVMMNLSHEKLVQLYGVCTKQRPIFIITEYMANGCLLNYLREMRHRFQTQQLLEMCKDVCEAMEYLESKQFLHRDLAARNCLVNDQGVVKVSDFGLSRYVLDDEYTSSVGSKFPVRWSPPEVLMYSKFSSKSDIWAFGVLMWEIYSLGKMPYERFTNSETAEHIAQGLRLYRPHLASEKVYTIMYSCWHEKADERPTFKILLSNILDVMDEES

As usually defined, the inhibition is the drop in the measured response relative to a control, in per cent. As usually defined, the half-life is how long it takes for the measured level to halve. For the compound `Cc1cc(Sc2nnnn2CCN(C)C)n2nc(SCc3ccc(Cl)cc3)nc2n1.Cl`, in data set [1], the inhibition result was “Active”. For the same compound, the inhibition result was “Dose-Dependent Effect” in [2]; 13.6% in data set [3]; 4.8% in data set [6]; -8.4% in data set [9]; -0.6% in data set [16]; 9.6% in [18]. In addition, the half-life in data set [4], in data set [11] and in data set [15] was under 5 min each time. The inhibition result in data set [5], in data set [7], in data set [8], in data set [13] and in data set [19] was “inactive” throughout. For the same compound, the Activity in data set [10] is 2.6%; in data set [14], 3.8%; in [17], “Dose-Dependent Effect”. In addition, the CLint scaled in data set [12] turned out to be 497 mL/min/kg.
